According to ChEMBL document CHEMBL1121686 (J Med Chem, 1981):
“And” between values parts separate entries of the source, which are not always exact repeats. Equal values may be shown once.

Key:
Mus musculus [1] = assay: The compound tested for toxicity in kidney against female mouse after intragastric administration of 10.0 mmol/kg; Normal; details: in vivo
Mus musculus [2] = assay: The compound tested for toxicity in kidney against female mouse after intravenous administration of 2.0 mmol/kg; Normal; format: organism-based; details: in vivo
Procedure, shortened: (§1)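 Young adult female Swiss mice, previously housed on pine wood-chip bedding. The sodium salt was given in aqueous solution at 2.0 mmol/kg intravenously or 10 mmol/kg intragastrically. Animals were housed in metabolic cages with feed and water ad libitum for 48 h, with urine collected throughout. At 48 h, liver and kidneys were assessed histologically. Liver was graded as vacuolation (1+) or centrilobular necrosis (2+ to 4+); kidney was graded as deep cortical tubular necrosis.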

[3] = Percent of total excretion of acetaminophen; format: ADME
Procedure, shortened: (§2)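 Urine was collected for 48 h from dosed rats or mice kept in metabolic cages. It was filtered (0.5 μm) and separated by reverse-phase HPLC at 2 mL/min, starting in phosphate-buffered solvent at pH 7.2. After a 4 min delay, methanol was raised linearly to 50% over 18 min. Detection was at 254 and 280 nm. Each metabolite was quantified from peak area using response factors from standards and expressed as % of total excreted metabolites.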

[4] = Percent of total excretion of 3-(thiomethyl)acetaminophen glucuronide; format: ADME
Procedure, shortened: as §2

[5] = Percent of total excretion of acetaminophen glucuronide; format: ADME
Procedure, shortened: as §2

[6] = Percent of total excretion of N-hydroxyacetaminophen sulfate; format: ADME
Procedure, shortened: as §2

[7] = Percent of total excretion of N-methoxyacetaminophen sulfate; format: ADME
Procedure, shortened: as §2

[8] = Percent of total excretion of acetaminophen cysteine conjugate; format: ADME
Procedure, shortened: as §2

[9] = Percent of total excretion of N-hydroxyacetaminophen glucuronide; format: ADME
Procedure, shortened: as §2

[10] = Percent of total excretion of acetaminophen-mercapturic acid; format: ADME
Procedure, shortened: as §2

Mus musculus [11] = assay: The compound tested for toxicity in liver against female mouse after intragastric administration of 10 mmol/kg; signifies centrilobular necrosis of liver; format: organism-based; details: in vivo, po
Procedure, shortened: as §1

[12] = Percent of total excretion of N-methoxyacetaminophen glucuronide; format: ADME
Procedure, shortened: as §2

[13] = Percent of total excretion of acetaminophen sulfate; format: ADME
Procedure, shortened: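 Rats (male Sprague-Dawley, 1.0 or 2.0 mmol/kg ip) and Swiss mice (males 2.0 mmol/kg ip; females 2.0 mmol/kg iv or 10 mmol/kg intragastric) dosed in aqueous solution. Urine was collected over 0–48 h in metabolic cages. Filtered urine went through gradient HPLC (pH 7.2 buffer, 0→50% methanol; 254/280 nm), quantified against standard peak-area response factors. Values are % of total excreted metabolites.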

[14] = Percent of total excretion of 3-(thiomethyl)acetaminophen sulfate; format: ADME
Procedure, shortened: as §2

Mus musculus [15] = assay: The compound tested for toxicity in liver against female mouse after intravenous administration of 2.0 mmol/kg; signifies centrilobular necrosis of liver; format: organism-based; details: in vivo
Procedure, shortened: as §1

[16] = Percent of total excretion of 3-methoxyacetaminophen glucuronide; format: ADME
Procedure, shortened: as §2

[17] = (§3) Percent total excretion of acetaminophen glucuronide; format: ADME
Procedure, shortened: as §2

Rattus norvegicus [18] = assay: The compound tested for toxicity in liver against male rat after intraperitoneal administration of 1.0 mmol/kg; format: organism-based; details: in vivo, ip
Procedure, shortened: (§4)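 Young adult male Sprague-Dawley rats dosed intraperitoneally at 1.0 or 2.0 mmol/kg in aqueous solution. Animals were kept in metabolic cages with food and water ad libitum, and urine was collected over 48 h. Liver and kidney were examined histologically at 48 h. Liver was graded as vacuolation (1+) or centrilobular necrosis (2+, 3+, 4+); kidney was graded as deep cortical tubular necrosis.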

[19] = (§5) Percent total excretion of N-methoxyacetaminophen glucuronide; format: ADME
Procedure, shortened: as §2

[20] = (§6) Percent total excretion of N-methoxyacetaminophen sulfate; format: ADME
Procedure, shortened: as §2

Rattus norvegicus [21] = species: Rattus norvegicus; assay: as §6; format: functional
Procedure, shortened: as §2

Rattus norvegicus [22] = species: Rattus norvegicus; assay: (§7) Percent total excretion of 3-methoxyacetaminophen glucuronide; format: functional
Procedure, shortened: as §2

[23] = (§8) Percent total excretion of 3-(thiomethyl)acetaminophen glucuronide; format: ADME
Procedure, shortened: as §2

Rattus norvegicus [24] = species: Rattus norvegicus; assay: (§9) Percent total excretion of 3-(thiomethyl)acetaminophen sulfate; format: functional
Procedure, shortened: as §2

Mus musculus [25] = assay: The compound tested for toxicity in kidney against male mouse after intraperitoneal administration of 2.0 mmol/kg; format: organism-based; details: in vivo, ip
Procedure, shortened: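 Young adult male Swiss mice given a single intraperitoneal dose of 2.0 mmol/kg in aqueous solution. Animals were held in metabolic cages with standard feed and water ad libitum, and urine was collected for 48 h. At 48 h, liver and kidneys were taken for histology. Liver was scored as vacuolation (1+) or centrilobular necrosis (2+ to 4+); kidney was scored as deep cortical tubular necrosis.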

[26] = as §9; format: ADME
Procedure, shortened: as §2

Rattus norvegicus [27] = species: Rattus norvegicus; assay: as §3; format: functional
Procedure, shortened: as §2

Rattus norvegicus [28] = assay: The compound tested for toxicity in kidney against male rat after intraperitoneal administration of 2.0 mmol/kg; Positive; format: organism-based; details: in vivo, ip
Procedure, shortened: as §4

[29] = (§10) Percent total excretion of acetaminophen-mercapturic acid; format: ADME
Procedure, shortened: as §2

Rattus norvegicus [30] = species: Rattus norvegicus; assay: as §10; format: functional
Procedure, shortened: as §2

Mus musculus [31] = assay: The compound tested for toxicity in liver against male mouse after intraperitoneal administration of 2.0 mmol/kg; details: in vivo, ip
Rattus norvegicus [32] = species: Rattus norvegicus; assay: Percent total excretion of acetaminophen sulfate; format: functional
Procedure, shortened: as §2

Rattus norvegicus [33] = assay: (§11) Percent dose excreted in 0-48 hours administered ip to male rat; format: ADME, organism-based; details: in vivo
Procedure, shortened: (§12)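 Young adult male Sprague-Dawley rats were dosed i.p. with N-hydroxyacetaminophen in aqueous solution at 1.0 and 2.0 mmol/kg. Animals were held in metabolic cages with standard feed and water ad libitum, and urine was collected over 48 h. Quantitation was by gradient HPLC, using response factors from standard solutions.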

Rattus norvegicus [34] = species: Rattus norvegicus; assay: Percent total excretion of acetaminophen cysteine conjugate; format: functional
Procedure, shortened: as §2

Rattus norvegicus [35] = species: Rattus norvegicus; assay: (§13) Percent total excretion of acetaminophen; format: functional
Procedure, shortened: as §2

[36] = as §7; format: ADME
Procedure, shortened: as §2

[37] = as §13; format: ADME
Procedure, shortened: as §2

Rattus norvegicus [38] = assay: The compound tested for toxicity in kidney against male rat after intraperitoneal administration of 1.0 mmol/kg; format: organism-based; details: in vivo, ip
Procedure, shortened: as §4

Rattus norvegicus [39] = species: Rattus norvegicus; assay: as §5; format: functional
Procedure, shortened: as §2

Rattus norvegicus [40] = assay: The compound tested for toxicity in liver against male rat after intraperitoneal administration of 2.0 mmol/kg; format: organism-based; details: in vivo, ip
Procedure, shortened: as §4

Rattus norvegicus [41] = assay: as §11; format: functional
Procedure, shortened: as §12

Mus musculus [42] = assay: Percent dose excreted in 0-48 hours administered ip to male mouse; format: ADME, organism-based; details: in vivo
Procedure, shortened: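 Young adult male Swiss mice, previously housed on pine wood-chip bedding, received N-hydroxyacetaminophen in aqueous solution i.p. at 2.0 mmol/kg. They were then kept in metabolic cages with standard feed and water ad libitum. Urine was collected for 48 h and analysed by gradient reverse-phase HPLC, with peak areas calibrated against standard solutions.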

Rattus norvegicus [43] = species: Rattus norvegicus; assay: as §8; format: functional
Procedure, shortened: as §2

SMILES: CC(=O)Nc1ccc(O)cc1 [ACETAMINOPHEN]
- Toxicity (Mus musculus [1]): 0
- Toxicity (Mus musculus [2]): 0
- Total excretion [3]: 11.9% and 12.1%
- Total excretion [4]: 0.7% and 0.6%
- Total excretion [5]: 64% and 58.4%
- Total excretion [6]: 0%
- Total excretion [7]: 0%
- Total excretion [8]: 2.9% and 10.4%
- Total excretion [9]: 0%
- Total excretion [10]: 3.5% and 3.8%
- Toxicity (Mus musculus [11]): 3
- Total excretion [12]: 0%
- Total excretion [13]: 13.8% and 13.3%
- Total excretion [14]: 3.3% and 1.5%
- Toxicity (Mus musculus [15]): 2
- Total excretion [16]: 0%

SMILES: CC(=O)N(O)c1ccc(O)cc1
- Total excretion [17]: 18% and 25.9%
- Toxicity (Rattus norvegicus [18]): 0
- Total excretion [19]: 2.3% and 3.4%
- Total excretion [20]: 2.7% and 3%
- Total excretion (Rattus norvegicus [21]): 8.1%
- Total excretion (Rattus norvegicus [22]): 0%
- Total excretion [23]: 2% and 4.1%
- Total excretion (Rattus norvegicus [24]): 5.1%
- Toxicity (Mus musculus [25]): 0
- Total excretion [26]: 9% and 15.9%
- Total excretion (Rattus norvegicus [27]): 10.8%
- Toxicity (Rattus norvegicus [28]): Positive
- Total excretion [29]: 13.2% and 6.1%
- Total excretion (Rattus norvegicus [30]): 14.5%
- Toxicity (Mus musculus [31]): 2
- Total excretion (Rattus norvegicus [32]): 51.3%
- Dose (Rattus norvegicus [33]): 55%
- Total excretion (Rattus norvegicus [34]): 0%
- Total excretion (Rattus norvegicus [35]): 7%
- Total excretion [36]: 0%
- Total excretion [37]: 5% and 4.5%
- Toxicity (Rattus norvegicus [38]): 0
- Total excretion (Rattus norvegicus [39]): 1.5%
- Toxicity (Rattus norvegicus [40]): 0
- Dose (Rattus norvegicus [41]): 70.9%
- Dose (Mus musculus [42]): 41.5%
- Total excretion (Rattus norvegicus [43]): 1.9%
